Results pooled from the literature.
Compare with care: the assays were run in different laboratories.
Target: Casein kinase II subunit alpha' (CSNK2A2, Homo sapiens, UniProt P19784)

| Structure (SMILES) | read-out | technique | concentration | remaining binding [%] |
| --- | --- | --- | --- | --- |
| CN(CCCC(F)(F)F)c1nccc(-c2cnn3ncccc23)n1 | binding |  | 1 µM | 92 |
| CNC(=O)[C@@H]1CC[C@@H](n2c(-c3ccc4cnccc4c3)nc3ccc(C(=O)NCc4cccc(C(N)=O)c4)cc32)C1 | binding | competition with immobilised ligand | 1 µM | 100 |
| C[C@@H]1CCN(c2nccc(-c3cnn4ncccc34)n2)C1 | binding |  | 1 µM | 60 |
| C[C@@H](c1ccc(-n2cnc3c(N)ncnc32)cc1)N1CCc2nn(C)c(Cc3ccccc3)c2C1=O | binding | competition with immobilised ligand | 0.1 µM | 86 |
| Cn1cc(Cl)c2c(Oc3c(F)cc(Nc4cc(Cl)nc(N)n4)cc3F)ccnc21 | cell-free assay | competition with immobilised ligand | 0.1 µM | 89 |
| O=C(NCCCN1CCOCC1)c1ccc(Nc2ncc(Cl)c(-c3ccc(Cl)s3)n2)cc1 | binding | competition with immobilised ligand | 1 µM | 0.2 |
| CN(C)c1ncc(F)c(-c2cnn3ncccc23)n1 | binding |  | 1 µM | 100 |
| CN(C)C(=O)Cn1cc(-c2nc(C3(c4ccc(-c5cnc(N)nc5)cc4)CC3)no2)cn1 | cell-free assay | competition with immobilised ligand | 1 µM | 100 |
| Cc1cnc(Nc2ccc(C(=O)N3CCC(N4CCCC4)CC3)cc2)nc1-c1cc2ccccc2s1 | binding | competition with immobilised ligand | 1 µM | 0 |
| CN(C)c1nccc(-c2cnn3ncccc23)n1 | binding |  | 1 µM | 39 |
| CC1=C(C#N)[C@@H](c2ccc3[nH]nc(C)c3c2)C(C#N)=C(c2ccc(Cl)cc2)N1 | cell-free assay | competition with immobilised ligand | 1 µM | 100 |
| F[C@@H]1CCN(c2nccc(-c3cnn4ncccc34)n2)C1 | binding |  | 1 µM | 100 |
| O=C(c1ccc(Nc2ncc(Cl)c(-c3ccc(Cl)s3)n2)cc1)N1CCC(N2CCCC2)CC1 | binding | competition with immobilised ligand | 1 µM | 0.15 |
| COc1cc(-c2cn(C3CCc4ccccc4N(CC(F)(F)F)C3=O)nn2)ccc1-n1ccc(C)n1 (stereo not shown) | cell-free assay | competition with immobilised ligand | 1 µM | 84 |
| COc1ncc2cc3ccccc3nc2c1C#N | cell-free assay | competition with immobilised ligand | 5 µM | 97 |
| CN(C)c1nccc(-c2cnc3ncccn23)n1 | binding |  | 1 µM | 24 |
| CC(C)(O)c1cncc(-c2nc3ccc(F)cc3n2C2CC2)c1 | cell-free assay | competition with immobilised ligand | 1 µM | 100 |
| O=C(Nc1c[nH]nc1C(=O)NC1CCNCC1)c1cc(F)cc(F)c1 | binding | competition with immobilised ligand | 1 µM | 100 |
| C=CC(=O)N1CCC(C(=O)NCC(=O)N2CCN(c3nc(-c4cnc(N)nc4C(F)F)nc(N4CCOCC4)n3)CC2)CC1 | binding | competition with immobilised ligand | 1 µM | 100 |
| Nc1ncc2c(n1)-c1c([nH]c3ccc(C#CC4CC4)cc13)CCCC2 | binding | competition with immobilised ligand | 1 µM | 82 |
| N[C@H]1CCN(c2nccc(-c3cnn4ncccc34)n2)C1 | binding |  | 1 µM | 88 |
| CCOCCn1cc(C(=O)Nc2ccc(-n3nc(-c4cccnc4)cc3C(F)(F)F)cn2)ccc1=O | cell-free assay | competition with immobilised ligand | 1 µM | 100 |
